# Lipid droplet: inhibitors of hepatocyte lipid droplet formation, primary screen, imaging, high-throughput imaging, BODIPY stain. inhibition, % at 6.5 µM. AML12 mouse hepatocytes, oleate lipid droplets. 240,000 tested, 0.4% active;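 active = lipid droplet intensity inhibited by at least 50%, with more than 500 cells counted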
#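 material = mouse AML12 hepatocyte cell line, fixed after treatment | also added = 100 µM oleic acid challenge | doses = compound at 6.5 µM only | schedule = overnight exposure | technique = Image-based BODIPY and DAPI two-channel analysis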
# MPTP inh: mitochondrial permeability transition pore inhibitors, primary screen, biochemical, isolated mouse mitochondria, absorbance. Ca2+ swelling absorbance, 30 min. 360,000 tested, 1.4% active. inhibition, % at 10 µM;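 active = inhibition of 50% or more, scaled per plate between neutral and stimulator controls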;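 also: 0% = DMSO wells given calcium and 100% = 1 mM EGTA wells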
# T cruzi repl: inhibitors of intracellular T. cruzi growth, primary screen, luminescence, NIH3T3 host cells; T. cruzi beta-gal in NIH3T3, 90 h; inhibition, % (test concentration not listed); AID 1885, 2009; 300,000 tested, 1.4% active;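 active = mean inhibition across valid replicates above about 55%, limit read from the data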;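 also: signal also drops with host cell toxicity which is not excluded here; 0% = plate median of DMSO wells and 100% = zero luminescence signal; higher percent means less beta-gal luminescence so fewer parasites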
#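 System: mouse NIH/3T3 fibroblasts infected with β-gal-expressing T. cruzi Tulahuen C4 / Input: NIH/3T3 cells, 5,000 per well / Buffer or medium: Low-serum DMEM with 2% FBS / Probe or stimulus: 5000 reporter trypomastigotes per well / Schedule: ≥90 h infection period, 3 h prior cell attachment / Measured by: GalScreen luminescence, 60 min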
# DTT redox prof: compounds producing H2O2 with reducing agent – biochemical, NIH compound library profiling, artefact control for MLSCN library redox annotation, primary screen. DTT-dependent redox cycling H2O2, phenol red/HRP absorbance; 100% = 100 µM peroxide control, 0% = buffer. 200,000 tested, 0.03% active. activation, % at 10 µM;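 active = activation of at least 50% relative to the plate's high and low controls in the primary single-dose screen; inactive = activation below 50%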;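 also: compound incubated with DTT at 0.8 mM final as the reducing agent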
# L major viab: Leishmania major promastigote growth inhibition, primary screen; inhibition, % at 10 µM; Leishmania major promastigotes, resazurin fluorescence viability; AID 1063, 2008; 200,000 tested, 9% active; in the data active = inhibition above about 50%;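 also: promastigotes grown with compound for 44 hours at 28 °C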
# Rh123 counter: fluorescence retest of MPTP screen hits in isolated mitochondria, single concentration; shares compounds with MPTP inh; membrane potential, Rhodamine 123 fluorescence; inhibition, % at 10 µM; 5,000 tested, 78% active; in the data active = inhibition above about 22%;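 also: 0% = DMSO vehicle and 100% = positive control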
# MPTP abs DR: mitochondrial permeability transition pore inhibitors, dose response, biochemical, absorbance, uHTS hits. shares compounds with MPTP inh. isolated mitochondria swelling. IC50, µM. 780 tested, 58% active; in the data active = IC50 below about 20 µM
# MPTP counter DR: fluorescent counter-screen in isolated mitochondria, dose response, counter-screen for MPTP inhibitor project, biochemical, fluorescence, uHTS hits. shares compounds with MPTP inh. isolated mitochondria counterscreen, fluorescence read-out. IC50, µM. 780 tested, 49% active. AID 651564, 2012; in the data active = IC50 below about 80 µM
# * hit, by the source's call; . = no result given. Only a selection was taken, and hits are over-represented in it overall.
SMILES,Lipid droplet,MPTP inh,T cruzi repl,DTT redox prof,L major viab,Rh123 counter,others
Cc1ccc(C(=O)NCCSCc2ccc(Cl)cc2Cl)cc1[N+](=O)[O-],-4.6,68.4*,15.1,1.5,0.1,78.4*,
Fc1cc(NC(=S)NCc2ccc(CNC(=S)Nc3ccc(Cl)c(F)c3)cc2)ccc1Cl,-1.3,92.4*,45.9,.,.,73.1*,
S=C(NCCSCc1ccc(Cl)cc1Cl)Nc1ccccc1,.,96.9*,-21.4,2.3,83.6*,105.0*,
COc1cc(CCC(=O)OCC(=O)Nc2ccccc2F)cc(OC)c1OC,-9.9,-2.0,-4.8,.,.,.,
O=C(/C=C/c1cccc([N+](=O)[O-])c1)Nc1cc(C(=O)O)cc(C(=O)O)c1,-3.8,0.2,-5.1,-0.2,-5.3,.,
COc1cccc(OCCNC(=O)CSc2ccc(C(F)(F)F)cc2[N+](=O)[O-])c1,-16.6,76.2*,8.5,0.1,-5.5,45.7*,
N#C/C(=C(/O)c1ccc(Cl)c([N+](=O)[O-])c1)c1nc2ccccc2[nH]1,-0.8,78.3*,6.9,.,.,80.6*,
O=C(O)c1ccc(N/N=C/c2ccc(-c3ccccc3Cl)o2)cc1,9.4,4.0,-4.8,.,.,.,
COc1ccccc1NC(=O)Nc1ccccc1N1CCOCC1,2.8,1.2,-4.4,.,.,.,
CCN(C[C@H]1N[C@@](Cc2ccccc2)(C(=O)OC)[C@H]2C(=O)N(Cc3ccccc3)C(=O)[C@@H]12)C(=O)Nc1ccc(C)cc1,.,1.9,.,.,.,.,
Cc1ccccc1CSCCNC(=S)Nc1ccccc1,-3.1,56.9*,-10.8,-0.3,28.8,78.4*,
CCN(Cc1cccc(OC)c1)CC1CCCN(CCc2cccc(OC)c2)C1 (stereo not drawn),13.0,12.4,53.1,.,.,.,
COc1ccccc1/C=C(/C(=O)OCC(=O)Nc1cc(C)ccc1C)c1ccccc1,-25.5,4.2,13.3,0.0,-3.5,.,
COc1cccc(S(=O)(=O)Nc2ccc3c(c2)C(=O)N(C)C[C@H](OC)[C@H](C)CN[C@@H](C)CO3)c1,.,-1.3,.,.,.,.,
O=C(/C=C/c1ccc(Cl)cc1)N1CCN(c2c(Cl)cccc2[N+](=O)[O-])CC1,-17.7,16.5,40.2,-0.7,20.8,.,
Cc1ccccc1NC(=S)Nc1ccc(Br)cc1,-9.6,79.8*,-21.9,0.8,14.8,82.5*,
CCOC(=O)c1cccc(NC(=O)/C=C/c2ccc([N+](=O)[O-])cc2)c1,-4.8,92.2*,-1.9,0.0,21.8,78.2*,
CSc1nnc2ccc(-c3cccs3)nn12,12.1,0.7,-5.6,-1.8,0.7,.,
CC(C)COc1ccc(C(=O)OC2CC(C)(C)OCC2CN(C)C)cc1 (stereo not drawn),.,68.2*,17.5,-0.4,29.6,-7.7,MPTP abs DR=12.1*;MPTP counter DR=>80
O=C(N/N=C/c1ccc(Cl)c([N+](=O)[O-])c1)c1cc(-c2ccccc2)nc2ccccc12,25.1,68.5*,4.3,0.1,24.3,75.2*,
O=C(Nc1cccc(S(=O)(=O)N2CCCCCC2)c1)c1cc(=O)c2ccccc2o1,5.5,51.6*,36.5,0.6,20.6,64.5*,
CN(C)CCCCOc1cccc(Br)c1,7.4,-2.6,47.9,-0.8,7.0,.,
Cc1nn(-c2ccc(F)cc2)c(Cl)c1/C=C/C(=O)OCC(=O)Nc1c(F)c(F)c(F)c(F)c1F,14.8,28.6,-20.4,0.9,-6.6,.,
Cc1ncc(CO)c(/C=N/NC(=S)Nc2cccc(Cl)c2)c1O,10.9,78.4*,13.9,-0.5,37.8,79.2*,
Cc1ccc(-c2csc(NC(=O)CSc3nnc4c(n3)[nH]c3ccccc34)n2)cc1,.,87.5*,.,-0.1,2.5,55.5*,
CCCc1cc(=O)[nH]c2nnc(SCC(=O)Nc3cc(C)on3)n12,.,0.9,2.7,.,.,.,

# Compound activity (PubChem BioAssay)
